# Source: ChEMBL document CHEMBL4396907, “Structure-activity relationship study and biological evaluation of SAC-Garlic acid conjugates as novel anti-inflammatory agents” (Eur J Med Chem, 2019)
# pIC50: −log10 of the molar value. Calls of active or inactive are those of the source. The rule behind the calls is not given here.
# Assays:
# Toll-like receptor 2 = Toll-like receptor 2 (Mus musculus, UniProt Q9QUN7); assay: Antagonist activity at TLR2 in mouse RAW264.7 cells assessed as PAM3CSK4-induced NO production measured after 24 hrs by Griess assay; type: cell-based
# Sequence of Toll-like receptor 2 (Q9QUN7 whole entry): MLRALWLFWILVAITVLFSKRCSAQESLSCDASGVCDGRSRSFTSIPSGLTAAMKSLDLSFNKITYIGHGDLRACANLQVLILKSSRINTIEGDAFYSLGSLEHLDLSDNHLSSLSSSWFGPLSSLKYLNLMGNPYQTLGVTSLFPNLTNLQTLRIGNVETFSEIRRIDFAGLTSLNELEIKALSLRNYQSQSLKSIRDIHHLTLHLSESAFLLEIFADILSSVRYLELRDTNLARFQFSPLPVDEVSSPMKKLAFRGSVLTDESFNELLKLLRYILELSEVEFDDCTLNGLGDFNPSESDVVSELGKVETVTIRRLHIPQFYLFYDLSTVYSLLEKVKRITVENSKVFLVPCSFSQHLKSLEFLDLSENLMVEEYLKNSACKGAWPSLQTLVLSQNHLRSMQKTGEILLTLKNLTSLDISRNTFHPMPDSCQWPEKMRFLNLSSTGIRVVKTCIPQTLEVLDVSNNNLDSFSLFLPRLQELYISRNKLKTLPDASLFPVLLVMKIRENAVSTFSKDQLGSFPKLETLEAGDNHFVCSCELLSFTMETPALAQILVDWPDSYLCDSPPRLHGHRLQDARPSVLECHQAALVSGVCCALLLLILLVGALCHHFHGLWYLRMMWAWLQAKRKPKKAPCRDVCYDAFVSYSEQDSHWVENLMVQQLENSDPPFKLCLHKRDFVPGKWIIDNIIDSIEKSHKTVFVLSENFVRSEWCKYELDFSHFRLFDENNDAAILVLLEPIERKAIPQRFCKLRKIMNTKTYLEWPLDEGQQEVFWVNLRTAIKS
# Summary of the method: (§1)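 RAW 264.7 cells in DMEM/10% FBS/pen-strep, 80,000 per well, preincubated 24 h at 37 °C, 5% CO2. Nonadherent cells removed, medium changed to plain DMEM. Cells co-treated with compound and 200 ng/mL Pam3CSK4 for 24 h. Nitrite in supernatant measured by modified Griess reagent (sulfanilic acid/phosphoric acid, then naphthylethylenediamine), read at OD560. Triplicate.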
# [1] = target: Toll-like receptor 2 (Mus musculus) (UniProt Q9QUN7); assay: Antagonist activity at TLR2 in mouse RAW264.7 cells assessed as PAM3CSK4-induced NO production at 150 uM measured after 24 hrs by Griess assay; type: cell-based; summary of the method: as §1
# Sequence of Toll-like receptor 2 (Mus musculus) (Q9QUN7 whole entry): as above
# [2] = target: Toll-like receptor 2 (Homo sapiens) (UniProt O60603); assay: Inhibition of TLR2 in human PBMC cells assessed as PAM2CSK4-induced TLR2/Myd88 heterodimerization formation by immunoprecipitation assay; type: cell-based
# Sequence of Toll-like receptor 2 (Homo sapiens) (O60603 whole entry): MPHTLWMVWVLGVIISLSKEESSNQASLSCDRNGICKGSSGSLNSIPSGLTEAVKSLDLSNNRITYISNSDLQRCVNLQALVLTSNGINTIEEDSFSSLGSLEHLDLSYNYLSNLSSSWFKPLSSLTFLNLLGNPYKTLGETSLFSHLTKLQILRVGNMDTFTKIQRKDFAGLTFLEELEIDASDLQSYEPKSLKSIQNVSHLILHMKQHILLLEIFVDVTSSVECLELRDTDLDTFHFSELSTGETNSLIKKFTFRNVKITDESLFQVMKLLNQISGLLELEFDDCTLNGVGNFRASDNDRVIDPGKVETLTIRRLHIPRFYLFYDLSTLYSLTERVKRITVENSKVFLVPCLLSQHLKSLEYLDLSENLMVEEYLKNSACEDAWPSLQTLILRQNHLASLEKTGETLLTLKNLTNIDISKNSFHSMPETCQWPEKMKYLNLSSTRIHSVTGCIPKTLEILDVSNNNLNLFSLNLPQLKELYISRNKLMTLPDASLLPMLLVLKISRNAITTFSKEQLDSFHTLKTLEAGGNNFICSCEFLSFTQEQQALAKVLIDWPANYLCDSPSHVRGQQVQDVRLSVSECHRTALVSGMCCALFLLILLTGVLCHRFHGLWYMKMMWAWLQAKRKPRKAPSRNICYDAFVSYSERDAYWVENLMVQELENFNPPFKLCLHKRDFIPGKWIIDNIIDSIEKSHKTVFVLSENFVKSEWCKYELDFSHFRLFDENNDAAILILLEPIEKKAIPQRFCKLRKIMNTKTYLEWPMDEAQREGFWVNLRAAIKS
# Summary of the method: (§2)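 Human PBMC, 10^6 cells/mL, given vehicle, Pam3CSK4 (50 ng/mL) or Pam2CSK4 (50 ng/mL) with compound for 24 h. Lysates incubated with anti-TLR2 overnight at 4 °C, then protein A agarose for 4 h. Beads washed three times and boiled in SDS buffer. Immunoprecipitates blotted for TLR1, TLR2, TLR6 and MyD88.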
# [3] = target: Toll-like receptor 2 (Homo sapiens) (UniProt O60603); assay: Inhibition of TLR2 in human HEK-Blue hTLR2 cells assessed as suppression of PAM3CSK4-induced SEAP signaling at 25 uM after 24 hrs by quanti-blue assay relative to control; type: cell-based
# Summary of the method: (§3)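 HEK-Blue hTLR2 cells (human TLR2, CD14 and NF-κB/AP-1-driven SEAP reporter), 4×10^4 per well, grown 24 h in DMEM/10% FBS. Changed to plain DMEM with compound (0–100 µM) plus 20 ng/ml Pam3CSK4 (TLR1/2) or 20 ng/ml Pam2CSK4 (TLR2/6) for 24 h. Supernatant SEAP read with QUANTI-Blue at 37 °C, OD620 after 15–30 min. Mean ± SD of three independent experiments.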
# [4] = target: Toll-like receptor 2 (Mus musculus) (UniProt Q9QUN7); assay: Inhibition of TLR2 in mouse RAW264.7 cells assessed as decrease in PAM3CSK4 induced TNF-alpha expression at 25 uM measured after 24 hrs by ELISA relative to control; type: cell-based
# Summary of the method: (§4)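 RAW 264.7 cells or human PBMC, 1×10^6 per well in DMEM/10% FBS/pen-strep, treated with compound plus 50 ng/ml Pam3CSK4 for 24 h at 37 °C. Supernatants frozen at −80 °C. TNF-α measured by sandwich ELISA against recombinant standards, triplicate samples. Mean ± SD, three independent experiments.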
# [5] = Inhibition of PAM3CSK4-induced TLR2 expression in human HEK-Blue Htlr2 cells at 12.5 uM by Western blot analysis relative to control; type: functional; settings: HEK-Blue hTLR2, read-out: INH
# Summary of the method: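 HEK-Blue hTLR2 cells, 1.5×10^6 per well, grown 24 h, then in plain DMEM with compound and 50 ng/mL Pam3CSK4 for 24 h. Lysed in RIPA/PMSF. Equal lysate amounts run on SDS-PAGE and transferred to nitrocellulose. Blocked in 5% milk, probed overnight at 4 °C with anti-TLR2, then HRP secondary.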
# [6] = target: Toll-like receptor 2 (Homo sapiens) (UniProt O60603); assay: Inhibition of TLR2 in human THP1 assessed as decrease in PAM3CSK4 induced TNF-alpha expression measured after 4 hrs by ELISA
# TLR2/TLR6 (Homo sapiens) = TLR2/TLR6 (Homo sapiens) (UniProt O60603+Q9Y2C9); assay: Inhibition of PAM2CSK4-induced TLR2/6 activation in human HEK-Blue hTLR2 cells; type: cell-based; summary of the method: as §3
# [7] = target: Toll-like receptor 3 (Homo sapiens) (UniProt O15455); assay: Inhibition of Poly:IC-induced TLR3 activation in human HEK-Blue hTLR3 cells; type: cell-based
# Sequence of Toll-like receptor 3 (Homo sapiens) (O15455 whole entry): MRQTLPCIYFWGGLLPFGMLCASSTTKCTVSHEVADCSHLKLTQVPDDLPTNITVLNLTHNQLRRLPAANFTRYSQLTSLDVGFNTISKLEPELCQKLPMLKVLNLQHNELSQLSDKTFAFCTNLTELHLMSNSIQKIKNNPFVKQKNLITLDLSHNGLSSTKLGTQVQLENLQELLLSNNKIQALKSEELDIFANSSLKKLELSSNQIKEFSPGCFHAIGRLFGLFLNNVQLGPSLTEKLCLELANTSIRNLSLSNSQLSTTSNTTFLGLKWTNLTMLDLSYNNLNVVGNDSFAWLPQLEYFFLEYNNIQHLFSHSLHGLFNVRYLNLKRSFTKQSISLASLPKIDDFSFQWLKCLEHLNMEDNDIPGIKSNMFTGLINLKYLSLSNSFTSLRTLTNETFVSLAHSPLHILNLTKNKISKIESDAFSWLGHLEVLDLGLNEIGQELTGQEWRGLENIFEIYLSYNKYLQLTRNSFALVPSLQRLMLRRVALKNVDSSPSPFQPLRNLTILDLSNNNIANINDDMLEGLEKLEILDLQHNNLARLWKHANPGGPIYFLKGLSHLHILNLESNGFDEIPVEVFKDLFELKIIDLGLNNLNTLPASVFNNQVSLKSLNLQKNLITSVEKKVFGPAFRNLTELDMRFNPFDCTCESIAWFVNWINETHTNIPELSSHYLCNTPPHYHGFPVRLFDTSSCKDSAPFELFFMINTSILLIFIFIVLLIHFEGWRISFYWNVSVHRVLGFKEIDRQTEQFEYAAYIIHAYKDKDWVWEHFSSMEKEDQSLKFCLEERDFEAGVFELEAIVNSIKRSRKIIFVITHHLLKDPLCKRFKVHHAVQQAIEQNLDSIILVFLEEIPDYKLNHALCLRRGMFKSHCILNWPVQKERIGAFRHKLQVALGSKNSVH
# Summary of the method: (§5)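 HEK-Blue hTLR4 or hTLR3 reporter cells, 4×10^4 per well, grown 24 h, then switched to plain DMEM with compound (0–50 µM). Stimulant was 20 ng/ml LPS for hTLR4 and 20 µg/ml Poly:IC for hTLR3, for 24 h. Supernatant SEAP measured by QUANTI-Blue at OD620. Vehicle as negative control. Three independent experiments.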
# RAW264.7 = assay: Cytotoxicity against mouse RAW264.7 cells assessed as effect on cell viability at 6.25 to 100 uM cotreated with PAM3CSK4 measured after 24 hrs by MTT assay; type: cell-based; settings: raw264.7, 24 h
# Summary of the method: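 RAW 264.7 cells, 80,000 per well, grown 24 h in DMEM/10% FBS/pen-strep. Medium then switched to plain DMEM containing compound plus Pam3CSK4 (final 200 ng/ml) for 24 h. MTT (5 mg/ml stock in PBS) added for 4 h, formazan dissolved in DMSO, absorbance read at 450 nm.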
# [8] = target: Toll-like receptor 2 (Homo sapiens) (UniProt O60603); assay: Inhibition of TLR2 in human HEK-Blue hTLR2 cells assessed as suppression of PAM3CSK4-induced SEAP signaling after 24 hrs by quanti-blue assay; type: cell-based; summary of the method: as §3
# [9] = target: Toll-like receptor 2 (Homo sapiens) (UniProt O60603); assay: Inhibition of TLR2 in human PBMC cells assessed as decrease in PAM3CSK4 induced TNF-alpha expression at 12.5 uM measured after 24 hrs by ELISA relative to control; type: cell-based; summary of the method: as §4
# [10] = target: Toll-like receptor 2 (Homo sapiens) (UniProt O60603); assay: Inhibition of TLR2 in human PBMC cells assessed as PAM2CSK4-induced TLR2/6 heterodimerization formation by immunoprecipitation assay; type: cell-based; summary of the method: as §2
# [11] = target: Toll-like receptor 2 (Homo sapiens) (UniProt O60603); assay: Inhibition of TLR2 in human PBMC cells assessed as PAM3CSK4-induced TLR1/2 heterodimerization formation by immunoprecipitation assay; type: cell-based; summary of the method: as §2
# [12] = target: Toll-like receptor 4 (Homo sapiens) (UniProt O00206); assay: Inhibition of LPS-induced TLR4 activation in human HEK-Blue hTLR4 cells; type: cell-based; summary of the method: as §5
# Sequence of Toll-like receptor 4 (Homo sapiens) (O00206 whole entry): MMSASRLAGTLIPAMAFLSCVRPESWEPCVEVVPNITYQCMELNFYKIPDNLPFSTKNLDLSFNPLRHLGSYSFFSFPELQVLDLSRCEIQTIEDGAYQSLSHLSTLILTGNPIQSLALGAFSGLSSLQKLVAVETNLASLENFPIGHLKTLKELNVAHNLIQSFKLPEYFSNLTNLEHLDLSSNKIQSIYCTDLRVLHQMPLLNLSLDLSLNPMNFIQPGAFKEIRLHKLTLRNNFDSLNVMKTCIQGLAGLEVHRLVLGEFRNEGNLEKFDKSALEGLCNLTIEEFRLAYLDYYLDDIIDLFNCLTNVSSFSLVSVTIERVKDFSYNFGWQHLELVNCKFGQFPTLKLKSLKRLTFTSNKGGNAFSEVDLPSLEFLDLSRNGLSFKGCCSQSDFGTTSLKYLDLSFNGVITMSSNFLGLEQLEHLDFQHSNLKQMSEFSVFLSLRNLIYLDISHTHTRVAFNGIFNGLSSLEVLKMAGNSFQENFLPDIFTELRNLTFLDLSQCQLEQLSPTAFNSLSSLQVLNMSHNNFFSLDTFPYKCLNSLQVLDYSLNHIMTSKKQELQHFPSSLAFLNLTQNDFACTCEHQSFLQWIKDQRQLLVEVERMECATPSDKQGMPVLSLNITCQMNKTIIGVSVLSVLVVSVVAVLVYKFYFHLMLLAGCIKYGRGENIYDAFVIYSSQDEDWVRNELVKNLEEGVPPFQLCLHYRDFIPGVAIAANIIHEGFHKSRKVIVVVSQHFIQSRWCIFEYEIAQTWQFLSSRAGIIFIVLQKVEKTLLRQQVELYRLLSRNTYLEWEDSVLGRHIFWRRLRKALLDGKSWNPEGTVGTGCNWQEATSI
# [13] = target: Toll-like receptor 2 (Mus musculus) (UniProt Q9QUN7); assay: Inhibition of TLR2 in mouse RAW264.7 cells assessed as decrease in PAM3CSK4 induced TNF-alpha expression measured after 24 hrs by ELISA; type: cell-based; summary of the method: as §4
# [14] = target: Toll-like receptor 2 (Homo sapiens) (UniProt O60603); assay: Inhibition of TLR2 in human PBMC cells assessed as PAM3CSK4-induced TLR2/Myd88 heterodimerization formation by immunoprecipitation assay; type: cell-based; summary of the method: as §2
# [15] = target: Toll-like receptor 1/2 (Homo sapiens) (UniProt O60603+Q15399); assay: Inhibition of PAM3CSK4-induced TLR1/2 activation in human HEK-Blue hTLR2 cells; type: cell-based; summary of the method: as §3
pIC50 (Toll-like receptor 2),Structure (SMILES),also measured
4.50,C=CCCCSC[C@H](N)C(=O)OC,–
4.56,C=CCCSC[C@H](NC(=O)c1cc(OC)c(OC)c(OC)c1)C(=O)OC,–
4.28,C=CCCCSC[C@H](NC(=O)c1ccc(O)cc1)C(=O)OC,–
–,N[C@@H](CSCc1ccccc1)C(=O)O,Activity [1]: inactive
4.22,COC(=O)[C@H](CSCc1ccccc1)NC(=O)c1cc(O)c(O)c(O)c1,–
4.15,C#CCSC[C@H](NC(=O)c1cc(O)c(O)c(O)c1)C(=O)OC,–
–,C=CCCCSC[C@H](N)C(=O)O,Activity [1]: inactive
4.65,C=CCCCSC[C@H](NC(=O)c1cc(OC)c(OC)c(OC)c1)C(=O)OC,inhibition [2]: Active; inhibition [3]: 50%; inhibition [4]: 50%; inhibition at 12.5 µM [5]: > 90%; inhibition [6]: Active; inhibition (TLR2/TLR6 (Homo sapiens)): Active; inhibition [7]: inactive; Activity (RAW264.7): Non-Toxic; inhibition [8]: Dose-dependent effect; inhibition [9]: > 95%; inhibition [10]: Active; inhibition [11]: Active; inhibition [12]: inactive; inhibition [13]: Dose-dependent effect; inhibition [14]: Active; inhibition [15]: Active
4.00,COC(=O)[C@@H](N)CSCc1ccc(F)cc1,–
4.24,C=CCCSC[C@H](NC(=O)c1cc(O)c(O)c(O)c1)C(=O)OC,–
3.93,COC(=O)[C@@H](N)CSCc1ccccc1,–
4.28,COC(=O)[C@H](CSCc1ccccc1)NC(=O)c1ccc(O)cc1,–
4.26,C=CCCSC[C@H](NC(=O)c1ccc(O)cc1)C(=O)OC,–
4.27,C#CCSC[C@H](NC(=O)c1cc(OC)c(OC)c(OC)c1)C(=O)OC,–
4.31,C=CCSC[C@H](NC(=O)c1cc(OC)c(OC)c(OC)c1)C(=O)OC,–
4.34,C=CCCSC[C@H](N)C(=O)OC,–
4.39,C=CCSC[C@H](NC(=O)c1ccc(O)cc1)C(=O)OC,–
4.43,COC(=O)[C@H](CSCc1ccc(F)cc1)NC(=O)c1ccc(O)cc1,–
4.49,COC(=O)[C@H](CSCc1ccccc1)NC(=O)c1cc(OC)c(OC)c(OC)c1,–

pIC50 (Toll-like receptor 2),Structure (SMILES),also measured
4.26,C=CCSC[C@H](N)C(=O)OC,–
4.45,C=CCCSC[C@H](NC(=O)c1cc(O)cc(O)c1)C(=O)OC,–
4.23,C=CCSC[C@H](NC(=O)c1cc(O)cc(O)c1)C(=O)OC,–
–,C=CCSC[C@H](N)C(=O)O,Activity [1]: inactive; inhibition [8]: inactive
4.38,C#CCSC[C@H](NC(=O)c1cc(O)cc(O)c1)C(=O)OC,–
4.26,C#CCSC[C@H](NC(=O)c1ccc(O)cc1)C(=O)OC,–
4.30,COC(=O)[C@H](CSCc1ccc(F)cc1)NC(=O)c1cc(O)c(O)c(O)c1,–
4.30,COC(=O)[C@H](CSCc1ccccc1)NC(=O)c1cc(O)cc(O)c1,–
4.03,C#CCSC[C@H](N)C(=O)OC,–
4.41,C=CCCCSC[C@H](NC(=O)c1cc(O)c(O)c(O)c1)C(=O)OC,–
4.54,COC(=O)[C@H](CSCc1ccc(F)cc1)NC(=O)c1cc(OC)c(OC)c(OC)c1,–
–,N[C@@H](CSCc1ccc(F)cc1)C(=O)O,Activity [1]: inactive
–,C#CCSC[C@H](N)C(=O)O,Activity [1]: inactive
–,C=CCCSC[C@H](N)C(=O)O,Activity [1]: inactive
3.93,O=C(O)c1ccc(O)cc1 [PARABEN],–
3.93,"O=C(O)c1cc(O)cc(O)c1 [3,5-DIHYDROXYBENZOIC ACID]",–
4.24,C=CCCCSC[C@H](NC(=O)c1cc(O)cc(O)c1)C(=O)OC,–
4.28,C=CCSC[C@H](NC(=O)c1cc(O)c(O)c(O)c1)C(=O)OC,–
4.42,COC(=O)[C@H](CSCc1ccc(F)cc1)NC(=O)c1cc(O)cc(O)c1,–

Structure (SMILES),pIC50 (Toll-like receptor 2),also measured
"COc1cc(C(=O)O)cc(OC)c1OC [3,4,5-TRIMETHOXYBENZOIC ACID]",4.27,–
O=C(O)c1cc(O)c(O)c(O)c1 [GALLIC ACID],4.16,–
